{"data": "Measured values of several laboratories", "target": "Ephrin type-B receptor 3 (EPHB3, Homo sapiens, UniProt P54753)", "Sequence (P54753 34-998, as in one of the studies)": "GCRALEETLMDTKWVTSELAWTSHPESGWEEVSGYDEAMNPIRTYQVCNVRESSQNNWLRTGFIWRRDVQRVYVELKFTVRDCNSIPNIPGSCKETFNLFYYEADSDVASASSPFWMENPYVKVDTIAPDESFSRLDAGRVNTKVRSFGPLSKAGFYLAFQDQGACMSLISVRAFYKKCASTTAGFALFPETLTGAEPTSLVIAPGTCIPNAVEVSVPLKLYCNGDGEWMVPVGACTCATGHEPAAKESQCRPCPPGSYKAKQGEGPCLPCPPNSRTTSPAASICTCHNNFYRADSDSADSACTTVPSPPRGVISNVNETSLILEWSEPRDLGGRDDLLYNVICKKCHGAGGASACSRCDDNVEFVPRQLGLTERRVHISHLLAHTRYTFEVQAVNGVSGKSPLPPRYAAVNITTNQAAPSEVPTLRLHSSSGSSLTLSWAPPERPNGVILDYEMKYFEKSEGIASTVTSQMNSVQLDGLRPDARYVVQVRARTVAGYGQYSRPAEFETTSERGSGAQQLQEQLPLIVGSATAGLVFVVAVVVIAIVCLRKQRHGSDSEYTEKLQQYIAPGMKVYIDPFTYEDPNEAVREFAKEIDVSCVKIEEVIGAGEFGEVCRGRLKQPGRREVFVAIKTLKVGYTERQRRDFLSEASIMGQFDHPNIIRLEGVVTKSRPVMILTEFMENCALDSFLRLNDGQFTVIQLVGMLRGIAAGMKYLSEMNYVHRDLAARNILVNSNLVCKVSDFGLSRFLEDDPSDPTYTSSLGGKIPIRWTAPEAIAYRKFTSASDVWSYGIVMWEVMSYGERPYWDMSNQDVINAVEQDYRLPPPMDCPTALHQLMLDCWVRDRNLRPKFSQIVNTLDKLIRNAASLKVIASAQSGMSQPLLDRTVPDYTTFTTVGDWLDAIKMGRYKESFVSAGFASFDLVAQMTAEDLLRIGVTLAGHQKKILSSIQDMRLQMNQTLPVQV", "note": "Compare with care: the assays were run in different laboratories."}
{"Structure (SMILES)": "COc1ncccc1-c1cnn2ccc(N3CCN(C(=O)OC(C)C)CC3)nc12", "effect on": "binding", "method": "competition with immobilised ligand", "tested at": "1 µM", "quantity": "remaining binding", "value": "100%"}
{"Structure (SMILES)": "CC(C)(C)c1cc(C=C(C#N)C#N)cc(Br)c1O", "effect on": "enzyme activity", "action": "inhibitor", "tested at": "0.5 µM", "quantity": "remaining activity", "value": "107%"}
{"Structure (SMILES)": "Cn1cc(-c2cccc(N3CCc4c(sc5c4CC(C)(C)C5)C3=O)c2CO)cc(Nc2ccncn2)c1=O", "effect on": "enzyme activity", "action": "inhibitor", "tested at": "1 µM", "quantity": "inhibition", "value": "1%"}
{"Structure (SMILES)": "Cc1nn(C)cc1-c1nc2c(N3CCN(Cc4ccc(Cl)cc4)CC3)c(Cl)cnc2[nH]1", "effect on": "binding", "method": "competition with immobilised ligand", "tested at": "1 µM", "quantity": "remaining binding", "value": "77%"}
{"Structure (SMILES)": "N#CC1(c2ccccn2)CCN(Cc2cc(C(=O)O)c(=O)n3ccccc23)CC1", "effect on": "cell-free assay", "method": "competition with immobilised ligand", "tested at": "1 µM", "quantity": "remaining binding", "value": "92%"}
{"Structure (SMILES)": "COc1cc(Nc2ncc(F)c(Nc3ccc4c(n3)NC(=O)C(C)(C)O4)n2)cc(OC)c1OC", "effect on": "binding", "tested at": "10 µM", "quantity": "inhibition", "value": "0%"}
{"Structure (SMILES)": "O=c1[nH]c2ccccc2n1C1CCN(Cc2ccc(-c3[nH]c4cc5ncnc5cc4nc3-c3ccccc3)cc2)CC1", "effect on": "cell-free assay", "tested at": "0.5 µM", "quantity": "remaining signal", "value": "104%"}
{"Structure (SMILES)": "Cn1cncc1[C@](O)(COc1ccc(C#N)cc1-c1ccc(OC(F)(F)F)cc1)c1ccc(C#N)cc1", "effect on": "cell-free assay", "method": "competition with immobilised ligand", "tested at": "1 µM", "quantity": "remaining binding", "value": "100%"}
{"Structure (SMILES)": "Cn1cc(-c2cc(F)cc(N3CCn4c(cc5c4CCCC5)C3=O)c2CO)cc(Nc2ccc(N3CCN(C4COC4)CC3)cn2)c1=O", "effect on": "enzyme activity", "action": "inhibitor", "tested at": "0.1 µM", "quantity": "inhibition", "value": "7%"}
